BaF3 parental: parental Ba/F3 viability inhibition as JAK2V617F counter-screen; actives 1.1% (n = 220,000); CellTiter-Glo ATP luminescence; inhibition, % at 5.6 µM;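 active = inhibition above a per-campaign cutoff, the mean inhibition of all tested compounds plus 3 SD, cut at about 27% in these data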
b-catenin transl: modulators of beta-catenin nuclear translocation | HeLa beta-catenin nuclear translocation, immunofluorescence imaging | nuclear translocation activity, % at 5 µM | actives 0.3% (n = 190,000);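 active = nuclear translocation activity above 50% at 5 µM, with a well cell count of 50 or more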;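 note: per-cell ratio of nuclear to cytoplasmic median beta-catenin stain intensity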
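Assay system: human HeLa cells, native beta-catenin; doses: 5 µM primary, 0.02–20 µM confirmation; incubation: compound treatment 24 h, 37°C, 5% CO2; technique: fluorescence imaging of beta-catenin antibody stain plus DAPI; measure: % activation, nuclear-to-cytoplasmic median beta-catenin signal ratio per cell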
Ba/F3 V617F tox: loss of viability in JAK2V617F-driven Ba/F3 cells; inhibition, % at 5.6 µM; Ba/F3 EpoR-JAK2V617F viability, ATP luminescence; actives 1.1% (n = 220,000); AID 1446;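 active = inhibition above the campaign mean plus 3 SD over all tested compounds, cut at about 24% in these data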;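 note: cytokine-independent growth of Ba/F3 cells driven by EpoR plus mutant JAK2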
APP 5UTR inh: APP translation inhibition | SH-SY5Y APP 5'UTR-luciferase reporter, luminescence | inhibition, % at 2 µM | actives 0.82% (n = 190,000) | AID 1285;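 active = inhibition above a set limit, derived from the sample mean plus 3 SD, cut at about 45% in these data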
MT stabilizer: microtubule stabilizers in HeLa cells. % tubulin-high responders, % at 10 µM. HeLa tubulin immunostaining HCS, 24 h; share of cells brighter than vehicle mean+2SD. AID 2205. actives 0.83% (n = 200,000);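 active = plate Z-score above 3 for both tubulin-high and condensed-nucleus cell shares, with cell loss under 80%, at 10 µM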;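 note: anti alpha tubulin signal scored within the nucleus-defined area of each cell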
IEC-6 tox: counter-screen for KLF5 inhibitors: cytotoxicity in IEC-6 cells; inhibition, % at 5 µM; AID 1825; actives 0.78% (n = 290,000); IEC-6 cytotoxicity, luminescence viability; in the data active = inhibition above about 22%
A number is an active result; 0 = inactive; - = not tested or not shown. An excerpt weighted towards active compounds, which were near 2.2% of everything screened.

SMILES	BaF3 parental	b-catenin transl	Ba/F3 V617F tox	APP 5UTR inh	MT stabilizer	IEC-6 tox
CCOC(=O)c1ccc(CN2Cc3ccccc3C2=O)cc1	-	-	-	-	-	0
O=C(Cc1csc(Nc2nc(=S)[nH]c3ccccc23)n1)N1CCN(c2cccc(Cl)c2)CC1	0	0	0	0	0	0
Cc1ccc(C(=O)CCc2ccc(N)cc2)cc1	-	-	-	-	-	0
COc1cccc(C(=O)/C=C/c2ccc(OCC#N)c(OC)c2)c1	0	0	0	0	0	0
CC(C)(C)c1nc2ccccc2c2nnc(SCC(=O)Nc3nccs3)n12	0	0	0	0	41.9	0
O=C(NCc1cccnc1)/C(=C\c1ccc(-c2ccc(Br)cc2)o1)S(=O)(=O)c1ccccc1	0	0	0	0	47	0
O=C1CN(C(=O)COC(=O)c2oc3ccccc3c2COc2ccccc2)c2ccccc2N1	0	-	0	45	0	0
Cc1ccc2c(c1)N(Cc1cccc(C#N)c1)C=NS2(=O)=O	-	-	-	-	-	0
Cc1cccc(Cc2c(C)nc3nc(SCC(=O)NCc4ccco4)nn3c2C)c1	0	0	0	0	20.5	0
COc1ccc(C2=NN(C(=O)CSc3nc4ccccc4s3)C(c3ccc(F)cc3)C2)cc1 (centres undefined)	0	0	0	80.9	0	0
CCCCCCOC(=O)C[N+](C)(C)CCOC1CC2CCC1(C)C2(C)C (centres undefined)	80	0	89	0	0	0
O=C(NCc1cccnc1)/C(=C/c1ccc(-c2ccc(Cl)cc2)o1)S(=O)(=O)c1ccccc1	0	-	0	0	0	0
O=C(COc1ccccc1Cl)N1CCN(c2ccc(F)cc2)CC1	93	-	0	0	0	0
CN(C)CCOC(=O)C1(c2ccccc2)CCCC1	0	-	0	0	0	0
O=Cc1ccc(Oc2cnccn2)cc1	0	0	0	76	0	0
CCCc1cc(NCCCO)n2c(nc3ccccc32)c1C#N	0	0	0	-	-	0
CCCOc1ccc(/C=N/Nc2ccccc2[N+](=O)[O-])c(O)c1	0	0	0	0	0	0
COC(=O)c1ccc(/C=N/NC(=O)c2ccccc2Cl)cc1	0	0	0	0	0	0
O=C(/C=C/c1ccco1)NC(=S)Nc1cccc([N+](=O)[O-])c1	0	0	0	0	15	0
Cc1nc2ccccc2n1CC(O)COCC1CC=CCC1 (centres undefined)	0	0	0	0	0	0
CC(=O)NC1=C(N(C)C2CCS(=O)(=O)C2)C(=O)c2ccccc2C1=O (centres undefined)	0	0	0	0	0	0
CCCC[n+]1ccn(-c2nc3ccccc3nc2[N-]S(=O)(=O)c2cccs2)c1	85.8	0	98.2	-	-	0
Cc1nn(-c2ccccc2)c(Cl)c1/C=C1/C(=N)N2N=C(C(C)C)SC2=NC1=O	0	0	0	0	9.9	0
O=C1NC(=Nc2ccccc2)S/C1=C\C=C\c1ccco1	0	0	0	0	17	0
COc1ccc(CCNC(=S)N2CCC(C(=O)c3ccc(F)cc3)CC2)cc1OC	0	0	0	47.7	0	0
SMILES	BaF3 parental	b-catenin transl	Ba/F3 V617F tox	APP 5UTR inh	MT stabilizer	IEC-6 tox
Cc1cc(S(=O)(=O)N2CCN(c3ccccc3F)CC2)ccc1-n1cnnn1	-	-	-	-	-	0
Nc1nn(-c2ccccc2)c(N)c1N=Nc1ccc2c(c1)OCO2	64	78	78	0	25	58
CCS(=O)(=O)c1ccc(N=Nc2ccc(O)c3ncccc23)c(OC)c1	0	0	0	63	0	0
Cc1nc(N2CCN(C(=O)c3ccco3)CC2)c2oc3ccccc3c2n1	-	0	-	-	-	-
Cc1ccc(C)c(-n2c3nc(=O)[nH]c(=O)c-3cc3cc([N+](=O)[O-])ccc32)c1	56	93	0	91	0	0
Cc1ccc(C(=O)NN(C)c2nc3ccccc3nc2C(F)(F)F)cc1	0	0	0	0	40.9	0
Cn1cc(/C=N/n2cnc3scc(-c4ccccc4)c3c2=O)c2ccccc21	0	71	0	92	28	0
ON/C=N/C(=S)Nc1ncc(C(F)(F)F)cc1Cl	62.0	0	55.6	0	0	0
O=C(Nc1ccccc1F)C1COc2ccccc2O1 (centres undefined)	-	-	-	-	-	0
